Values belong to the compound of their own block, whether it stands above or below them. Active and inactive are the calls of the source. No cut-off for these calls is given here.
Assays:
[1] = (§1) Antiproliferative activity against human A375P cells after 24 hrs by MTT assay; assay type: functional
Procedure, shortened: (§2)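 A375P cells (ATCC) grown in DMEM with 10% FBS and 1% penicillin/streptomycin at 37 °C, 5% CO2. Detached with 0.05% trypsin–0.02% EDTA, seeded at 5 × 10³ cells/well, and left 24 h before 12-point threefold serial dilutions were added. Viability was read by MTT reduction (CellTiter 96) at 590 nm, and GI50 was derived.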

[2] = (§3) Antiproliferative activity against human WM3629 cells after 24 hrs by MTT assay; assay type: functional; conditions: WM3629, 24 h
Procedure, shortened: (§4)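 WM3629 cells (Wistar Institute) were kept in Tu2% medium. GI50 was determined by MTT as for A375P: 5 × 10³ cells/well, 24 h settling, 12-point threefold serial dilutions, and absorbance at 590 nm.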

[3] = target: T1, RAF proto-oncogene serine/threonine-protein kinase (Homo sapiens, UniProt P04049); assay: Inhibition of human cRAF using [33P-ATP] as a substrate by scintillation counting
T1 sequence (P04049 whole entry): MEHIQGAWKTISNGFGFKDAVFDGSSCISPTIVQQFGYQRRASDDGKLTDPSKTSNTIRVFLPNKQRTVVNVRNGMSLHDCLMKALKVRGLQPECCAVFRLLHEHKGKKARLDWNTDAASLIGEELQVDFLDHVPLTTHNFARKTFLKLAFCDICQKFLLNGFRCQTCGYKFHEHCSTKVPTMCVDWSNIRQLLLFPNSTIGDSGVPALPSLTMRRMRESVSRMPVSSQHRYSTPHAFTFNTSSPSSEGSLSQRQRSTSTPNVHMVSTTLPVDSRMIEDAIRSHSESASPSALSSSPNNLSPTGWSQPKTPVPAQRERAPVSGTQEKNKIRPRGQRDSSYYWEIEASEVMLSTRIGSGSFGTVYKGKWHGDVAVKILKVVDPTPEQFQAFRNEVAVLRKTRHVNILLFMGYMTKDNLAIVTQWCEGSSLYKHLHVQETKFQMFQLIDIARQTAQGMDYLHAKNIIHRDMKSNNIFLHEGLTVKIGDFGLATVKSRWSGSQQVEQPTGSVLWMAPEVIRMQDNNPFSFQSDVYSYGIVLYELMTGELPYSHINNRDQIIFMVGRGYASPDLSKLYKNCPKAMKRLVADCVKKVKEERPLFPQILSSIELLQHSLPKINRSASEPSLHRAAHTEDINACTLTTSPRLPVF
Procedure, shortened: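 Run 40 min at room temperature, then stopped with 3% phosphoric acid. Spotted on P30 filter mat, washed in 75 mM phosphoric acid and methanol, dried, and scintillation-counted. IC50 came from a profiler service.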

[4] = target: Insulin receptor (Homo sapiens) (UniProt P06213); assay: Inhibition of human IR; conditions: concentration not given here
Procedure, shortened: (§5)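 Tested in an outsourced 30-kinase profiling service panel at a single concentration of 10, with percent inhibition reported.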

[5] = target: Ephrin type-A receptor 1 (Homo sapiens) (UniProt P21709); assay: Inhibition of human EphA1; conditions: concentration not given here; procedure, shortened: as §5
[6] = target: Tyrosine-protein kinase receptor UFO (Homo sapiens) (UniProt P30530); assay: Inhibition of human AXL; conditions: concentration not given here; procedure, shortened: as §5
[7] = target: Casein kinase II (Homo sapiens) (UniProt P67870+P68400+P19784); assay: Inhibition of human CK2; assay type: protein-complex assay; conditions: concentration not given here; procedure, shortened: as §5
[8] = target: BDNF/NT-3 growth factors receptor (Homo sapiens) (UniProt Q16620); assay: Inhibition of human TrkB; conditions: concentration not given here; procedure, shortened: as §5
[9] = target: Tyrosine-protein kinase SYK (Homo sapiens) (UniProt P43405); assay: Inhibition of human SYK; conditions: concentration not given here
[10] = target: Fibroblast growth factor receptor 1 (Homo sapiens) (UniProt P11362); assay: Inhibition of human FGFR1; conditions: concentration not given here; procedure, shortened: as §5
[11] = target: Cytoplasmic tyrosine-protein kinase BMX (Homo sapiens) (UniProt P51813); assay: Inhibition of human BMX; conditions: concentration not given here; procedure, shortened: as §5
[12] = target: Serine/threonine-protein kinase PLK1 (Homo sapiens) (UniProt P53350); assay: Inhibition of human PLK1; conditions: concentration not given here; procedure, shortened: as §5
Serine/threonine-protein kinase PLK1 (Homo sapiens), sequence (P53350 whole entry): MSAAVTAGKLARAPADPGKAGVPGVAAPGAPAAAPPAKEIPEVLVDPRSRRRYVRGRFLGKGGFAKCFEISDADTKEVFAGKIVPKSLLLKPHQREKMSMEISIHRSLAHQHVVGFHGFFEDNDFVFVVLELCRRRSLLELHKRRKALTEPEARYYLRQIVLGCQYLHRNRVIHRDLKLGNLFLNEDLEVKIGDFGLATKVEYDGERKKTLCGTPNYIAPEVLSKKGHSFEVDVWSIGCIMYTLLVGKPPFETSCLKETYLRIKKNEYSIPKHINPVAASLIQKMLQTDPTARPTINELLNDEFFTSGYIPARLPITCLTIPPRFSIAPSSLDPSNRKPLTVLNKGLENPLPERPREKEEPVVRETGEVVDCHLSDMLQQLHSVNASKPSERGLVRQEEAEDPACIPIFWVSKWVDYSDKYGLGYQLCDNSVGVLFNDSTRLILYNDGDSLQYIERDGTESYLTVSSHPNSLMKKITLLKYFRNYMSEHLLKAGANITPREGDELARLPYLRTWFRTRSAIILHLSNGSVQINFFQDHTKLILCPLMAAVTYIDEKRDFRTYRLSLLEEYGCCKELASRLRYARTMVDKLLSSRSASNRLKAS

[13] = target: Angiopoietin-1 receptor (Homo sapiens) (UniProt Q02763); assay: Inhibition of human Tie2; conditions: concentration not given here; procedure, shortened: as §5
[14] = target: Vascular endothelial growth factor receptor 2 (Homo sapiens) (UniProt P35968); assay: Inhibition of human KDR; conditions: concentration not given here; procedure, shortened: as §5
[15] = target: Mast/stem cell growth factor receptor Kit (Homo sapiens) (UniProt P10721); assay: Inhibition of human cKIT; conditions: concentration not given here; procedure, shortened: as §5
[16] = target: Inhibitor of nuclear factor kappa-B kinase subunit beta (Homo sapiens) (UniProt O14920); assay: Inhibition of human IKK-beta; conditions: concentration not given here; procedure, shortened: as §5
[17] = target: Cyclin-dependent kinase 5/CDK5 activator 1 (Homo sapiens) (UniProt Q00535+Q15078); assay: Inhibition of human CDK5/p35; assay type: protein-complex assay; conditions: concentration not given here; procedure, shortened: as §5
[18] = target: Insulin-like growth factor 1 receptor (Homo sapiens) (UniProt P08069); assay: Inhibition of human IGF1R; conditions: concentration not given here; procedure, shortened: as §5
[19] = target: Ribosomal protein S6 kinase beta-1 (Homo sapiens) (UniProt P23443); assay: Inhibition of human p701S6K; conditions: concentration not given here; procedure, shortened: as §5
Ribosomal protein S6 kinase beta-1 (Homo sapiens), sequence (P23443 whole entry, looked up): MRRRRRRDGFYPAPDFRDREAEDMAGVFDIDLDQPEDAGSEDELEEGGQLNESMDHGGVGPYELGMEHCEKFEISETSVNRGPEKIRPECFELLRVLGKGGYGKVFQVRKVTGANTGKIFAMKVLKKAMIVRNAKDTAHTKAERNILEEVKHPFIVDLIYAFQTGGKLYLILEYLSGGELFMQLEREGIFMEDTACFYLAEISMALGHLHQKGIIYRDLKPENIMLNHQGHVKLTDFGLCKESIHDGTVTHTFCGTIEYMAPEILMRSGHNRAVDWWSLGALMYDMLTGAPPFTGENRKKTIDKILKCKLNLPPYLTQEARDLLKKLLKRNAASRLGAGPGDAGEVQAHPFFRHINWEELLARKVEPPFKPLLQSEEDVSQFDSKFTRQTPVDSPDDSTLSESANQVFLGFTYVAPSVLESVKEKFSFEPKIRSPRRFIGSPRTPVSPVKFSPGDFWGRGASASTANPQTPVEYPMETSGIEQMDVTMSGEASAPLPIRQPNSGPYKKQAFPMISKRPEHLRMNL

[20] = target: Tyrosine-protein kinase JAK2 (Homo sapiens) (UniProt O60674); assay: Inhibition of human JAK2; conditions: concentration not given here; procedure, shortened: as §5
[21] = target: Receptor-type tyrosine-protein kinase FLT3 (Homo sapiens) (UniProt P36888); assay: Inhibition of human Flt3; conditions: concentration not given here; procedure, shortened: as §5
[22] = target: Tyrosine-protein kinase BTK (Homo sapiens) (UniProt Q06187); assay: Inhibition of human BTK; conditions: concentration not given here; procedure, shortened: as §5
Rattus norvegicus = organism: Rattus norvegicus; assay: Inhibition of rat AMPK; conditions: concentration not given here
Procedure, shortened: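 Part of an outsourced radiometric kinase panel of 30 kinases, tested at a single concentration of 10 µM. Read-out is percent inhibition of kinase activity.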

[23] = target: Hepatocyte growth factor receptor (Homo sapiens) (UniProt P08581); assay: Inhibition of human Met; conditions: concentration not given here; procedure, shortened: as §5
[24] = target: ALK tyrosine kinase receptor (Homo sapiens) (UniProt Q9UM73); assay: Inhibition of human ALK; conditions: concentration not given here; procedure, shortened: as §5
ALK tyrosine kinase receptor (Homo sapiens), sequence (Q9UM73 19-1620 limits assumed): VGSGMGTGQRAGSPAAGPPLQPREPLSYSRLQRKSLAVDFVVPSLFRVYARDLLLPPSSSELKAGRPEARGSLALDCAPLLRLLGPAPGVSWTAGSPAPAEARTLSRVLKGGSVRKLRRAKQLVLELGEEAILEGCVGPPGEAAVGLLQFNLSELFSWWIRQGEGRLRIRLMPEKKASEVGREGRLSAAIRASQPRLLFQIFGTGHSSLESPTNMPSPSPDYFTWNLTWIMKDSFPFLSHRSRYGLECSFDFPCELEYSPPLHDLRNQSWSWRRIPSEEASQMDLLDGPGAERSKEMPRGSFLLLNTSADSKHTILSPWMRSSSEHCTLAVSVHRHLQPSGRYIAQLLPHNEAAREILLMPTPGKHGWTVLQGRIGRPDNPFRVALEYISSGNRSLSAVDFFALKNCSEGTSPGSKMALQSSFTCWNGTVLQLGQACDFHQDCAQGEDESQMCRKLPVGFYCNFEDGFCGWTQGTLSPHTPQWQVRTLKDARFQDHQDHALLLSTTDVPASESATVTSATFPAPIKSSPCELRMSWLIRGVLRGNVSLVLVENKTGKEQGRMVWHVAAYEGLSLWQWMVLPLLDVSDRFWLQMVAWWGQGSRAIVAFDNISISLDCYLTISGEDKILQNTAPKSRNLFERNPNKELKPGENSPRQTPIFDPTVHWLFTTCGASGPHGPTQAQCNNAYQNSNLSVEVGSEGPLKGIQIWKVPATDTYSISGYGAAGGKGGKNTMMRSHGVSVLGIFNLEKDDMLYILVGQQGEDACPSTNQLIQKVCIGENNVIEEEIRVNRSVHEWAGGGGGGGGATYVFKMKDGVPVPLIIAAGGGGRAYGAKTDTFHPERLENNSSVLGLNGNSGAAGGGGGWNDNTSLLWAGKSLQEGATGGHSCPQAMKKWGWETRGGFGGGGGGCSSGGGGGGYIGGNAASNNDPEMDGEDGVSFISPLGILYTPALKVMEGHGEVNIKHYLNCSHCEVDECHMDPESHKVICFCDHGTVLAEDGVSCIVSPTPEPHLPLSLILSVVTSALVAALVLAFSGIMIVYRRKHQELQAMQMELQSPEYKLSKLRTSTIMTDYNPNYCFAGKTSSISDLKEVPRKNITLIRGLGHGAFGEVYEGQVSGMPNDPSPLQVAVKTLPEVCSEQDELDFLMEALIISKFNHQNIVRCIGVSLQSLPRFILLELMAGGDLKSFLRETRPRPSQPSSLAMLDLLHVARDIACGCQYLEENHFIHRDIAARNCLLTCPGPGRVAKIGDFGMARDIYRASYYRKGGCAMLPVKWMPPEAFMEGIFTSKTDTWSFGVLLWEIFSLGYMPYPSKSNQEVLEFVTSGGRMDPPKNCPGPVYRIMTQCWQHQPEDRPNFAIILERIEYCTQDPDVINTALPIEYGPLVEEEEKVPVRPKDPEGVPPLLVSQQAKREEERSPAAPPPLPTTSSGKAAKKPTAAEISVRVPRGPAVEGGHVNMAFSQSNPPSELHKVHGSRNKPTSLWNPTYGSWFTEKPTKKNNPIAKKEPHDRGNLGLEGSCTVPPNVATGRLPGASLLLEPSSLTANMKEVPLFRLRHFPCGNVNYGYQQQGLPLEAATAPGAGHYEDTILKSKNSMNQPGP

[25] = target: Aurora kinase A (Homo sapiens) (UniProt O14965); assay: Inhibition of human aurora A; conditions: concentration not given here; procedure, shortened: as §5
[26] = target: Platelet-derived growth factor receptor alpha (Homo sapiens) (UniProt P16234); assay: Inhibition of human PDGFRalpha; conditions: concentration not given here; procedure, shortened: as §5
[27] = target: Proto-oncogene tyrosine-protein kinase Src (Homo sapiens) (UniProt P12931); assay: Inhibition of human cSRC; conditions: concentration not given here; procedure, shortened: as §5
Proto-oncogene tyrosine-protein kinase Src (Homo sapiens), sequence (P12931 2-536 limits assumed): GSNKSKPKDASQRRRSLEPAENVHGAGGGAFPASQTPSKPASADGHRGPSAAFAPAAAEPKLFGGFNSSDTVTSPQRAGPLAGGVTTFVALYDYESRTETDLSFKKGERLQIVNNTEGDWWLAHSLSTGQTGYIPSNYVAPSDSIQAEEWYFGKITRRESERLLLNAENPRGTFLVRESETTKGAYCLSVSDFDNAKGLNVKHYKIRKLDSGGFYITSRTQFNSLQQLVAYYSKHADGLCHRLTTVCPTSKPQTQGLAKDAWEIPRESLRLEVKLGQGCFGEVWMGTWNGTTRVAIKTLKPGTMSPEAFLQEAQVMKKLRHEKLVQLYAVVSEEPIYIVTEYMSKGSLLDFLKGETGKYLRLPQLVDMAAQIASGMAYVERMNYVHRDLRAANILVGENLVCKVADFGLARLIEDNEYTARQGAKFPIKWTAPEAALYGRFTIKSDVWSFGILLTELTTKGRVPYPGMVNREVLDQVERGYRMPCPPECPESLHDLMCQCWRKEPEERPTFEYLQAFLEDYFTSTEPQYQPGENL

[28] = target: Cyclin-dependent kinase 2/cyclin E1 (Homo sapiens) (UniProt P24864+P24941); assay: Inhibition of human CDK2/cyclin E; assay type: protein-complex assay; conditions: concentration not given here; procedure, shortened: as §5
[29] = target: Tyrosine-protein kinase ABL1 (Homo sapiens) (UniProt P00519); assay: Inhibition of human ABL; conditions: concentration not given here; procedure, shortened: as §5
[30] = target: Macrophage colony-stimulating factor 1 receptor (Homo sapiens) (UniProt P07333); assay: Inhibition of human FMS; conditions: concentration not given here; procedure, shortened: as §5
Macrophage colony-stimulating factor 1 receptor (Homo sapiens), sequence (P07333 whole entry): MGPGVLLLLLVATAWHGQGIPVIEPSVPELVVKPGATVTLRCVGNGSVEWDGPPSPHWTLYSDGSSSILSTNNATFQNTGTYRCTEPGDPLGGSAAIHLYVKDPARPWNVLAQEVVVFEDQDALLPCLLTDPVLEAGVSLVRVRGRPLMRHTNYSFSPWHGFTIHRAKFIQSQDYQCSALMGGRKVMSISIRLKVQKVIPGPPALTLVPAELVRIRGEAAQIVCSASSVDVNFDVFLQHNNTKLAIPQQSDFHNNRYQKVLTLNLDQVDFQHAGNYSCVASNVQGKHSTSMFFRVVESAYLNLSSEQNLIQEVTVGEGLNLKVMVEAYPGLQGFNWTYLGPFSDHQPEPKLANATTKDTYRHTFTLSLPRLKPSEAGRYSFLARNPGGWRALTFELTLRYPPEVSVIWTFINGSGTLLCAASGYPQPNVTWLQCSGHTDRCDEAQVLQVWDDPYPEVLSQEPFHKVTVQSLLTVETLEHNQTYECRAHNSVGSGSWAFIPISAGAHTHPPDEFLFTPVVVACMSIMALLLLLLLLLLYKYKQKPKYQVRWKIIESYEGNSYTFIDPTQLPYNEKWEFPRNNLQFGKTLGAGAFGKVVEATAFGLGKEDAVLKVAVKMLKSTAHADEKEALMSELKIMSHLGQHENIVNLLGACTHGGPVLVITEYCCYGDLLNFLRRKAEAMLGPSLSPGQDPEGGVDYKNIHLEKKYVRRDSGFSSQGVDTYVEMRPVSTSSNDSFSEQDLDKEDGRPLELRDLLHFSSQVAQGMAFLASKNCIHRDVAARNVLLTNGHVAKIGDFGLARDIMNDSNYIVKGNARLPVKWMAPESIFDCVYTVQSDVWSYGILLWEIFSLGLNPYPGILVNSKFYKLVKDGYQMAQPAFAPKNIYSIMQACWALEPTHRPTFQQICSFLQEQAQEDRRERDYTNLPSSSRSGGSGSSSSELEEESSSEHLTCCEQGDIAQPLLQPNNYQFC

[31] = target: T1, RAF proto-oncogene serine/threonine-protein kinase; assay: Inhibition of human RAF; conditions: concentration not given here
Procedure, shortened: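 Human C-Raf (5–10 mU) incubated with 0.66 mg/mL myelin basic protein in 25 mM Tris pH 7.5, 0.02 mM EGTA, 10 mM Mg acetate. Spotted on P30 filter, washed in 75 mM phosphoric acid and methanol, then scintillation counted. Outsourced profiling service.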

A375P = assay: as §1; assay type: functional; procedure, shortened: as §2
WM3629 = assay: as §3; assay type: functional; procedure, shortened: as §4

Compound: O=C(Nc1ccc(-c2nc3c(cnn3Cc3ccccc3)[nH]2)cc1)Nc1ccc(Cl)c(Cl)c1
- GI50 [1]: > 100 µM
- GI50 [2]: 42.8 µM

- IC50 ([3]; read-out: IC50): 0.839 µM
Compound: COc1ccc(Cn2ncc3[nH]c(-c4cc(NC(=O)Nc5ccc(Cl)c(Cl)c5)ccc4C)nc32)cc1
- GI50 [1]: 15.3 µM
- GI50 [2]: 1.35 µM

Compound: Cc1cc(NC(=O)Nc2cc(Cl)cc(C(F)(F)F)c2)ccc1-c1nc2[nH]ncc2[nH]1
- GI50 [1]: > 100 µM
- GI50 [2]: 14.4 µM

- inhibition [4]: 0%
- inhibition [5]: 30%
- inhibition [6]: 6%
- inhibition [7]: 8%
- inhibition [8]: 62%
- inhibition [9]: 16%
- inhibition [10]: 26%
- inhibition [11]: 16%
- inhibition [12]: 8%
- inhibition [13]: 82%
- inhibition [14]: 8%
- inhibition [15]: 0%
- inhibition [16]: 16%
- inhibition [17]: 0%
- inhibition [18]: 35%
- inhibition [19]: 4%
- inhibition [20]: 0%
- inhibition [21]: 53%
- inhibition [22]: 10%
- inhibition (Rattus norvegicus): 5%
- inhibition [23]: 0%
- inhibition [24]: 61%
- inhibition [25]: 10%
- IC50 ([3]; read-out: IC50): 0.05 µM
- inhibition [26]: 0%
- inhibition [27]: 20%
- inhibition [28]: 33%
- inhibition [29]: 37%
- inhibition [30]: 42%
- inhibition [31]: 96%
Compound: Cc1cn(-c2cc(NC(=O)Nc3ccc(-c4nc5[nH]ncc5[nH]4)c(C)c3)cc(C(F)(F)F)c2)cn1
- GI50 [1]: 2.24 µM
- GI50 [2]: 0.86 µM

- GI50 (A375P): inactive
Compound: Cc1ccc(NC(=O)c2cc(N3CCOCC3)cc(C(F)(F)F)c2)cc1-c1nc2[nH]ncc2[nH]1
- GI50 (WM3629): inactive

Compound: Cc1cc(NC(=O)Nc2cc(N3CCOCC3)cc(C(F)(F)F)c2)ccc1-c1nc2[nH]ncc2[nH]1
- GI50 [1]: > 100 µM
- GI50 (WM3629): inactive

Compound: Cc1ccc(NC(=O)Nc2cc(N3CCOCC3)cc(C(F)(F)F)c2)cc1-c1nc2c(cnn2Cc2ccccc2)n1C
- GI50 [1]: > 100 µM
- GI50 [2]: > 100 µM

Compound: Cc1c(F)cc(F)c(NC(=O)Nc2ccc(-c3nc4c(cnn4Cc4ccccc4)[nH]3)cc2)c1F
- GI50 [1]: 51.7 µM
- GI50 [2]: 0.98 µM

Compound: COc1ccc(Cn2ncc3[nH]c(-c4cc(NC(=O)Nc5cc(Cl)cc(C(F)(F)F)c5)ccc4C)nc32)cc1
- GI50 [1]: > 100 µM
- GI50 [2]: > 100 µM

- IC50 ([3]; read-out: IC50): 0.146 µM
Compound: Cc1ccc(NC(=O)c2cc(Cl)cc(C(F)(F)F)c2)cc1-c1nc2c(cnn2Cc2ccccc2)[nH]1
- GI50 [1]: 2.06 µM
- GI50 [2]: 1.14 µM

Compound: Cc1ccc(NC(=O)Nc2cc(Cl)cc(C(F)(F)F)c2)cc1-c1nc2[nH]ncc2[nH]1
- GI50 [1]: > 100 µM
- GI50 [2]: > 100 µM

- GI50 (A375P): inactive
Compound: Cc1cc(NC(=O)Nc2cccc(Cl)c2Cl)ccc1-c1nc2[nH]ncc2[nH]1
- GI50 (WM3629): inactive

Compound: Cc1ccc(NC(=O)Nc2c(F)cc(F)c(C)c2F)cc1-c1nc2c(cnn2Cc2ccccc2)[nH]1
- GI50 [1]: 7.73 µM
- GI50 [2]: 1.29 µM

Compound: Cc1ccc(NC(=O)Nc2cc(Cl)cc(C(F)(F)F)c2)cc1-c1nc2c(cnn2Cc2ccccc2)n1C
- GI50 [1]: 56.3 µM
- GI50 [2]: 5.85 µM

Compound: COc1ccc(Cn2ncc3c2nc(-c2ccc(NC(=O)Nc4cc(Cl)cc(C(F)(F)F)c4)cc2C)n3C)cc1
- GI50 [1]: 51.5 µM
- GI50 [2]: 3.77 µM

Compound: CNC(=O)c1cc(Oc2ccc(NC(=O)Nc3ccc(Cl)c(C(F)(F)F)c3)cc2)ccn1 [SORAFENIB]
- GI50 [1]: 5.58 µM
- GI50 [2]: 0.65 µM

- GI50 (A375P): inactive
Compound: Cc1ccc2nc(NC(=O)Nc3ccc(-c4nc5[nH]ncc5[nH]4)c(C)c3)sc2c1
- GI50 (WM3629): inactive

- IC50 [3]: Not Active
Compound: Cc1cc(NC(=O)Nc2cc(Cl)cc(C(F)(F)F)c2)ccc1-c1nc2c(cnn2Cc2ccccc2)n1C
- GI50 [1]: 4.16 µM
- GI50 [2]: 0.56 µM

- IC50 ([3]; read-out: IC50): 0.37 µM
Compound: O=C(Nc1ccc(-c2nc3c(cnn3Cc3ccccc3)[nH]2)cc1)Nc1cc(Cl)cc(C(F)(F)F)c1
- GI50 [1]: 6.65 µM
- GI50 [2]: 0.75 µM

- GI50 (A375P): inactive
Compound: Cc1ccc(NC(=O)Nc2cccc(Cl)c2Cl)cc1-c1nc2[nH]ncc2[nH]1
- GI50 (WM3629): inactive

Compound: COc1ccc(Cn2ncc3[nH]c(-c4cc(NC(=O)Nc5c(F)cc(F)c(C)c5F)ccc4C)nc32)cc1
- GI50 [1]: > 100 µM
- GI50 [2]: > 100 µM

Compound: COc1ccc(Cn2ncc3[nH]c(-c4ccc(NC(=O)Nc5cc(N6CCOCC6)cc(C(F)(F)F)c5)cc4C)nc32)cc1
- GI50 [1]: > 100 µM
- GI50 [2]: > 100 µM

- IC50 ([3]; read-out: IC50): 0.156 µM
Compound: Cc1ccc(NC(=O)Nc2cc(N3CCOCC3)cc(C(F)(F)F)c2)cc1-c1nc2c(cnn2Cc2ccccc2)[nH]1
- GI50 [1]: 4.29 µM
- GI50 [2]: 0.72 µM

- GI50 (A375P): inactive
Compound: COc1ccc(Cn2ncc3[nH]c(-c4ccc(NC(=O)Nc5nc6ccc(C)cc6s5)cc4C)nc32)cc1
- GI50 (WM3629): inactive

- IC50 ([3]; read-out: IC50): 0.076 µM
Compound: Cc1ccc(NC(=O)Nc2cc(Cl)cc(C(F)(F)F)c2)cc1-c1nc2c(cnn2Cc2ccccc2)[nH]1
- GI50 [1]: 3.79 µM
- GI50 [2]: 0.85 µM
